Source: ChEMBL document CHEMBL3112476, “Inhibition of IκB kinase-β and IκB kinase-α by heterocyclic adamantyl arotinoids” (Bioorg Med Chem, 2014)

How the values were obtained:
[1] = target: T1, Inhibitor of nuclear factor kappa-B kinase subunit alpha (Homo sapiens) (UniProt O15111); assay: Inhibition of recombinant IKKalpha (unknown origin) using ulight-IkappaomegaBalpha as substrate at 20 uM after 2 hrs by LANCE ultra TR-FRET assay relative to control
T1 sequence (whole entry): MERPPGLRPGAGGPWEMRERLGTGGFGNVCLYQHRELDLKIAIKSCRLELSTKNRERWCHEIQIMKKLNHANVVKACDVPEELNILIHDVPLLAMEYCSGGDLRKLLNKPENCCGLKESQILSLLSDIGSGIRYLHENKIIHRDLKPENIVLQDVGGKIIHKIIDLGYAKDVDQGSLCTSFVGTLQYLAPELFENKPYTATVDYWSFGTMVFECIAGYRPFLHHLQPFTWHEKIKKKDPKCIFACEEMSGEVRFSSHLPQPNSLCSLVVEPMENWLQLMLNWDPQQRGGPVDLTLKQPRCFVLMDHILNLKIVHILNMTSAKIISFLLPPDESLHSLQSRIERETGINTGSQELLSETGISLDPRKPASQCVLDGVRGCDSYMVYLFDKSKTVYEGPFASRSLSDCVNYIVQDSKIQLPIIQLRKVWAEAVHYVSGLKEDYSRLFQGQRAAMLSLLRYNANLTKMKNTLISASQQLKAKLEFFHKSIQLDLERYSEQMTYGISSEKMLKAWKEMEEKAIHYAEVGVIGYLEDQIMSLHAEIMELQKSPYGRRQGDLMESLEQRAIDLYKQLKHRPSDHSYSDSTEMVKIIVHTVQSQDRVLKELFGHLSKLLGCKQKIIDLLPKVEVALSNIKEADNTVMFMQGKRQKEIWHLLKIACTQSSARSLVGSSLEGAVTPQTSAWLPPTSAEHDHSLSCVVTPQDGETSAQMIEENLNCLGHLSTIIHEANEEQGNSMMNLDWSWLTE
Outline: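 Recombinant IKKα (4 nM), IKKβ (1 nM) or IKKε (2 nM) in 50 mM Hepes pH 7.4, 10 mM MgCl2, 1 mM EGTA, 2 mM DTT, 0.01% Tween-20. Substrate was 50 nM ULight-IκBα (IKKα/β) or ULight-rpS6 (IKKε); ATP was 1.25 µM (α/β) or 5 µM (ε). Compound was tested at 20 µM. Incubation was 1 h (IKKβ) or 2 h (IKKα/ε) at room temperature, stopped with 20 mM EDTA plus 2 nM Eu-anti-phospho antibody, then TR-FRET 665/615 nm. Results are percent inhibition versus solvent; 3–4 experiments, triplicate.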

[2] = target: T2, Inhibitor of nuclear factor kappa-B kinase subunit beta (Homo sapiens, UniProt O14920); assay: Inhibition of recombinant IKKbeta (unknown origin) using ulight-IkappaomegaBalpha as substrate after 1 hr by LANCE ultra TR-FRET assay
T2 sequence (O14920 whole entry): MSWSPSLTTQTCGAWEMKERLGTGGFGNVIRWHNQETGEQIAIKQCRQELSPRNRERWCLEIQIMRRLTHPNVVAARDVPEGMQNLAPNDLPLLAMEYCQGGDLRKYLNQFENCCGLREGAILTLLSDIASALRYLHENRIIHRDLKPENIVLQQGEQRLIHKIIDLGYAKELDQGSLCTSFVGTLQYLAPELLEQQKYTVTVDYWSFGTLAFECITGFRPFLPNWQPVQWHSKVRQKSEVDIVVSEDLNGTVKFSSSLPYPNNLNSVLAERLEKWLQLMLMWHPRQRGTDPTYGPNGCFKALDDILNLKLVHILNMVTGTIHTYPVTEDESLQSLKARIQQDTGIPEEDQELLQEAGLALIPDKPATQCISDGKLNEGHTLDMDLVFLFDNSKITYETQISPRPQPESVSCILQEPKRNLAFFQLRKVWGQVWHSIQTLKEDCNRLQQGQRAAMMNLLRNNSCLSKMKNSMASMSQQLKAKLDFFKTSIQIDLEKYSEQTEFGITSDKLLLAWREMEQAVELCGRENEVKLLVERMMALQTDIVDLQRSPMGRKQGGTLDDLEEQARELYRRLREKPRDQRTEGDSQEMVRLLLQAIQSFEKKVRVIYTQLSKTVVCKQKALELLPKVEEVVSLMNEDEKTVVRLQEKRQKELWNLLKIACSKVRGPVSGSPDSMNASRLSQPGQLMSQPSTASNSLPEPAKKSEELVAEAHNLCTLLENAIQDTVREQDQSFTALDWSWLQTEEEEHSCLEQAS

[3] = target: T3, Retinoic acid receptor alpha (Homo sapiens) (UniProt P10276); assay: Agonist activity at Gal4-fused RARalpha (unknown origin) transfected in HEK293 cells assessed as induction of transcriptional activity at 4 uM after 6 hrs by luciferase/beta-galactosidase reporter gene assay relative to control; format: cell-based
T3 sequence (whole entry): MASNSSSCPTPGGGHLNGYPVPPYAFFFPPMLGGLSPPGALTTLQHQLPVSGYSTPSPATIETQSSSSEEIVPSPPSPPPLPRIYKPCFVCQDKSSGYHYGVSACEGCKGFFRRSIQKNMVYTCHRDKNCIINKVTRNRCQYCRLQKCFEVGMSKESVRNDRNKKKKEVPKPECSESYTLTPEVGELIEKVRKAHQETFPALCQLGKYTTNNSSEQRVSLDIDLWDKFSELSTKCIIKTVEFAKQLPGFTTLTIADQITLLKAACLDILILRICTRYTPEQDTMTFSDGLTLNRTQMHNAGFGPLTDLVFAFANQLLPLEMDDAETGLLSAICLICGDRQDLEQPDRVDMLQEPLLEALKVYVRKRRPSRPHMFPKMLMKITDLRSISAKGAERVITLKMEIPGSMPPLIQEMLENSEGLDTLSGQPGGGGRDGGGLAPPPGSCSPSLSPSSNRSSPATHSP
Outline: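 Gal4-RARα or Gal4-RXRα (10 ng) plus 2 ng β-galactosidase vector, calcium phosphate transfection into HEK-293 cells carrying a 5×UAS luciferase reporter. After 16 h, cells were washed and given 5% charcoal-treated FBS medium, then rested 2 h. Stimulation was with 4 µM compound or 0.1% DMSO; controls were 1 µM atRA (RARα) or 1 µM CD3254 (RXRα). Harvest was at 6 h (RARα) or 24 h (RXRα). Luciferase/β-gal ratio was expressed as fold over unstimulated cells. Data: 2 experiments, triplicate.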

[4] = Cytotoxicity against human Jurkat T cells assessed as cell viability after 24 hrs by CellTiter-Glo assay; format: functional, cell-based
Outline: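 Jurkat cells were seeded the day before treatment in RPMI with 0.5% FBS (10,000 cells/well). They were treated in triplicate across an 8-point dose series starting at 10 µM, with DMSO ≤0.1% as solvent control. ATP was measured by CellTiter-Glo luminescence after 24 h; a time-0 reading separated cytostatic from cytotoxic effects. IC50 was fitted from the curve.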

SMILES	inhibition [1]	IC50 [2]	fold change (FC) [3]	IC50 [4]
COCCOCOc1ccc(-c2ncc(-c3ccc(C(=O)O)cc3)s2)cc1C12CC3CC(CC(C3)C1)C2	82.9%	5.16 µM	1.2	–
COc1nc(/C=C/C(=O)O)cnc1-c1cc(C23CC4CC(CC(C4)C2)C3)c(O)cc1C	50.1%	–	–	5.38 µM
O=C(O)c1ccc(-c2cnc(-c3ccc(O)c(C45CC6CC(CC(C6)C4)C5)c3)s2)cc1	85.3%	3.37 µM	–	2.24 µM
COCCOCOc1cc(C)c(-c2ccc(/C=C/C(=O)O)cc2Cl)cc1C12CC3CC(CC(C3)C1)C2	13.5%	–	1.8	–
COCCOCOc1ccc(-c2ncc(/C=C/C(=O)O)s2)cc1C12CC3CC(CC(C3)C1)C2	4.5%	–	1	–
Cc1cc(O)c(C23CC4CC(CC(C4)C2)C3)cc1-c1ncc(/C=C/C(=O)O)s1	46.6%	–	1	–
COc1nc(-c2ccc(C(=O)O)cc2)cnc1-c1ccc(O)c(C23CC4CC(CC(C4)C2)C3)c1	78.5%	7.81 µM	1.9	3.13 µM
COCCOCOc1cc(C)c(-c2ccc(CC(=O)O)cc2Cl)cc1C12CC3CC(CC(C3)C1)C2	42.3%	–	1.3	–
Cc1cc(O)c(C23CC4CC(CC(C4)C2)C3)cc1-c1ncc(-c2ccc(C(=O)O)cc2)s1	87.9%	4.78 µM	–	4.4 µM
Cc1cc(O)c(C23CC4CC(CC(C4)C2)C3)cc1-c1ccc2cc(C(=O)O)ccc2c1Cl	87.3%	4.75 µM	–	2.19 µM
COCCOCOc1cc(C)c(-c2ncc(-c3ccc(C(=O)O)cc3)s2)cc1C12CC3CC(CC(C3)C1)C2	73.3%	4.43 µM	–	5.71 µM
Cc1cc(O)c(C23CC4CC(CC(C4)C2)C3)cc1-c1ccc(/C=C/C(=O)O)cc1Cl	23.7%	–	–	4.04 µM
COCCOCOc1ccc(-c2ncc(/C=C/C(=O)O)nc2OC)cc1C12CC3CC(CC(C3)C1)C2	4.2%	–	1.1	–
CC(=O)NCCCOc1cc(/C=C/C(=O)O)ccc1-c1cc(C23CC4CC(CC(C4)C2)C3)c(O)cc1C	2.3%	–	–	2.61 µM
COCCOCOc1cc(C)c(-c2ccc3cc(C(=O)O)ccc3c2Cl)cc1C12CC3CC(CC(C3)C1)C2	33.9%	7.06 µM	–	5.62 µM
O=C(O)/C=C/c1cnc(-c2ccc(O)c(C34CC5CC(CC(C5)C3)C4)c2)s1	32.8%	–	1.1	–
COCCOCOc1cc(C)c(-c2ncc(/C=C/C(=O)O)nc2OC)cc1C12CC3CC(CC(C3)C1)C2	45.7%	–	0.8	–
COCCOCOc1ccc(-c2ncc(-c3ccc(C(=O)O)cc3)nc2OC)cc1C12CC3CC(CC(C3)C1)C2	23.8%	–	1.1	–
Cc1cc(O)c(C23CC4CC(CC(C4)C2)C3)cc1-c1ccc(CC(=O)O)cc1Cl	26.9%	–	–	3.98 µM
COCCOCOc1cc(C)c(-c2ncc(/C=C/C(=O)O)s2)cc1C12CC3CC(CC(C3)C1)C2	29.2%	–	1.9	–
COc1nc(/C=C/C(=O)O)cnc1-c1ccc(O)c(C23CC4CC(CC(C4)C2)C3)c1	17.9%	–	–	5.01 µM
